Experiment [1] in a line: In vitro selectivity ratio of PDE6 of Bovine retina to human platelet PDE5 was determined. The method in brief:
(§1)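 Scintillation proximity PDE assay at room temperature, read by scintillation counting. Substrates: [³H]cGMP for PDE5 (sonicated human platelet homogenate) and PDE1 (bovine heart, with 1 µM calmodulin and 4 mM calcium). PDE2 (rat kidney cytosol, Mono-Q purified) used [³H]cAMP plus 1 µM nonradioactive cGMP. PDE6 was stripped from bovine rod outer segments and trypsin-activated. Blank subtracted; activity as percent of vehicle; ratio = IC50 other/IC50 PDE5.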

In experiment [2] the test system is cGMP-specific 3',5'-cyclic phosphodiesterase (Oryctolagus cuniculus). Nature of the experiment: Rabbit Corpus Cavernosum functional assay at 30 nM to determine the efficacy of PDE5 inhibition activity.
A short description of experiment [3]: In vitro selectivity ratio of PDE2 of Rat kidney to human platelet PDE5 was determined. Summed up: as §1
Experiment [4] is described as follows: In vitro selectivity ratio of Bovine Heart PDE1 to human platelet PDE5 was determined. The method in brief:
as §1

Experiment [5] concerns the target cGMP-specific 3',5'-cyclic phosphodiesterase (Homo sapiens, UniProt O76074). Description: In vitro inhibitory concentration against human platelet Phosphodiesterase 5 was determined.
Experiment [6] is described as follows: Selectivity ratio for Bovine retinal PDE6 and human platelet PDE5. Summed up: as §1

pIC50: −log10 of the molar value. A value given as a limit tells only on which side of the number the result lay.

`CCCOc1ccc(C(N)=O)cc1-c1nc(O)c2cc3c(cc2n1)ncn3Cc1ccc(F)cc1`: the IC50 ratio was 60 in experiment [1], > 100000 in experiment [3] and > 100000 in experiment [4]. This compound showed a Control relaxation in experiment [2] of 140%.

With `CCCOc1ccc(S(=O)(=O)N2CCN(CC)CC2)cc1-c1nc(O)c2cc3c(cc2n1)ncn3Cc1cccc(F)c1`, the IC50 ratio in experiment [1] was 80; in experiment [3], > 10000; in experiment [4], > 10000. The compound also yielded a Control relaxation in experiment [2] of 100%.

Consider `CCCOc1ccc(S(=O)(=O)N2CCN(CC)CC2)cc1-c1nc2cc3ncn(Cc4ccccc4Cl)c3cc2c(=O)[nH]1`, for which the pIC50 – broadly, the IC50 on a negative log10 scale, so that one unit is a factor of ten – in experiment [5] was 8.80.

In experiment [5], `CCCOc1ccc(S(=O)(=O)N2CCN(C)CC2)cc1-c1nc2cc3ncn(Cc4ccc(F)cc4)c3cc2c(=O)[nH]1` gave a pIC50 of 8.48.

On to `CCCOc1ccc(S(=O)(=O)N2CCN(CC)CC2)cc1-c1nc2cc3ncn(Cc4cccc(F)c4)c3cc2c(=O)[nH]1`, for which the pIC50 in experiment [5] was 8.85.

With `CCCOc1ccc(S(=O)(=O)N2CCN(C)CC2)cc1-c1nc(O)c2cc3c(cc2n1)ncn3Cc1ccccc1`, the IC50 ratio in experiment [1] was 20; in experiment [3], > 10000; in experiment [4], 3400. Also, the Control relaxation in experiment [2] is 120%.

In the case of `CCCOc1ccc(S(=O)(=O)N2CC[C@H](N(C)C)C2)cc1-c1nc(O)c2cc3c(cc2n1)ncn3Cc1ccccc1`, in experiment [5], the pIC50 is 7.57. Besides, in experiment [6], the IC50 ratio amounted to 3.

`CCCOc1ccc(S(=O)(=O)N2CCN(CC)CC2)cc1-c1nc(O)c2cc3c(cc2n1)ncn3Cc1ccccc1` gave a pIC50 in experiment [5] of 8.96. Moreover, the figures for the IC50 ratio in experiment [1], in experiment [3] and in experiment [4] were 50, > 10000 and > 10000, respectively. This compound showed a Control relaxation in experiment [2] of 90%.

In turn, `CCCOc1ccc(S(=O)(=O)N2CC[C@@H](N(C)C)C2)cc1-c1nc2cc3ncn(Cc4ccc(F)cc4)c3cc2c(=O)[nH]1` showed a pIC50 in experiment [5] of 9.70. The IC50 ratio in experiment [1] was 70; in experiment [3] it was > 10000; in experiment [4], > 10000. The compound further came in with a Control relaxation in experiment [2] of 120%.

Turning to `CCCOc1ccc(S(N)(=O)=O)cc1-c1nc2cc3ncn(Cc4ccc(F)cc4)c3cc2c(=O)[nH]1`, the pIC50 in experiment [5] is 8.49.

On to `CCCOc1ccc(S(=O)(=O)N2CCN(CC)CC2)cc1-c1nc(O)c2cc3c(cc2n1)ncn3Cc1ccccc1Cl`, for which the IC50 ratio is 40 in experiment [1], > 10000 in experiment [3] and > 10000 in experiment [4]. In experiment [2], the Control relaxation is 90%.

With `CCCOc1ccc(S(=O)(=O)N2CCN(CC)CC2)cc1-c1nc(O)c2cc3c(cc2n1)ncn3Cc1ccc(F)cc1`, the pIC50 in experiment [5] is 8.77. Besides, the IC50 ratio in experiment [1] was 80; in experiment [3], > 10000; in experiment [4], > 10000. Moreover, the Control relaxation in experiment [2] amounted to 100%.

For `CCCOc1ccc(S(=O)(=O)N2CC[C@@H](N(C)C)C2)cc1-c1nc(O)c2cc3c(cc2n1)ncn3Cc1ccc(Cl)cc1`, the pIC50 in experiment [5] is 9.28. Further, the IC50 ratio in experiment [1] was 50; in experiment [3], > 10000; in experiment [4] it was > 10000.

For the compound `CCCOc1ccc(C(=O)N2CC[C@@H](N(C)C)C2)cc1-c1nc2cc3ncn(Cc4ccc(F)cc4)c3cc2c(=O)[nH]1`, the pIC50 in experiment [5] is 7.40.

With `CCCOc1ccc(S(N)(=O)=O)cc1-c1nc(O)c2cc3c(cc2n1)ncn3Cc1ccc(F)cc1`, the IC50 ratio in experiment [1] is 20; in experiment [3], > 10000; in experiment [4] it was > 10000. In experiment [2], this compound gave a Control relaxation of 100%.

`CCCOc1ccc(C(=O)N2CCN(CC)CC2)cc1-c1nc2cc3ncn(Cc4ccc(F)cc4)c3cc2c(=O)[nH]1` showed a pIC50 in experiment [5] of 7.46.

For the compound `CCCOc1ccc(S(=O)(=O)N2CCN(CC)CC2)cc1-c1nc2cc3ncn(Cc4ccccc4OC)c3cc2c(=O)[nH]1`, the pIC50 in experiment [5] was 9.21.

Regarding `CCCOc1ccc(S(=O)(=O)N2CC[C@@H](N(C)C)C2)cc1-c1nc(O)c2cc3c(cc2n1)ncn3Cc1ccccc1`, the pIC50 in experiment [5] is 8.96. For the same compound, the IC50 ratio in experiment [1] was 30; in experiment [3] it was > 10000; in experiment [4], > 10000. The Control relaxation in experiment [2] came to 110%.

`CCCOc1ccc(S(=O)(=O)N2CCN(CC)CC2)cc1-c1nc(O)c2cc3c(cc2n1)ncn3Cc1cccc(OC)c1` had a pIC50 in experiment [5] of 8.96. In addition, the IC50 ratio in experiment [1] is 50; in experiment [3] it was 7000; in experiment [4], > 10000. In experiment [2], this compound showed a Control relaxation of 130%.
